Several values for one entry are separate records, joined by “and”; a condition that tells them apart may be missing. Equal values may be shown once.
Assays:
B16 [1] = test: Compound was evaluated in vivo for antitumor activity against B16 melanoma 2 after injecting the compound intravenously for total dose.; assay type: functional, Mus musculus
L1210 [2] = test: Compound was evaluated in vivo for antitumor activity after intraperitoneal administration against L1210(935) for total dose at an optimal dose of 0.5 mg/kg/injection at 1 day schedule.; assay type: functional, Mus musculus
Method in brief: (§1)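 L1210 leukemia, maintained in DBA/2 mice, was given ip as 10⁵ cells on day 0 to F1 hybrid or strain-of-origin mice over 18 g, in groups of 8. Dosing was ip from day 1, and mortality was checked daily. Median day of death counts dying mice only. %ILS = 100×(treated − control median day of death)/control median. Tumor-free survivors were counted on day 60. Weight change is g/mouse at nadir.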

P388 [3] = test: Compound was evaluated in vivo for antitumor activity after intraperitoneal administration against P388/L-PAM(14) for change in body weight at an optimal dose of 1 mg/kg/injection; assay type: functional, Mus musculus
L1210 [4] = test: Compound was evaluated in vivo for antitumor activity after intraperitoneal administration against L1210(935) for tumor free survivors at an optimal dose of 0.125 mg/kg/injection at 1,4,7,11 day schedule.; assay type: functional, Mus musculus; method in brief: as §1
L1210 [5] = test: Compound was evaluated in vivo for antitumor activity after intraperitoneal administration against L1210(935) for median day of death at an optimal dose of 0.5 mg/kg/injection at 1 day schedule.; assay type: functional, Mus musculus; method in brief: as §1
L1210 [6] = test: Compound was evaluated in vivo for antitumor activity after intraperitoneal administration against L1210(935)for % increase in life span at an optimal dose of 0.1 mg/kg/injection at 1-4 day schedule.; assay type: functional; conditions: Mus musculus, L1210, ip; method in brief: as §1
L1210 [7] = test: Compound was evaluated in vivo for antitumor activity after intraperitoneal administration against L1210(935)for change in body weight at an optimal dose of 1 mg/kg/injection at 1 day schedule.; assay type: functional, Mus musculus; method in brief: as §1
B16 [8] = test: Compound was evaluated in vivo for antitumor activity against B16 melanoma after injecting the compound intravenously for total dose.; assay type: functional, Mus musculus
Method in brief: (§2)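 30-60 mg tumor fragments implanted sc by trocar on day 0 into C57Bl/6-derived hosts (B16) or C3H/He-derived hosts (16/C). Drug given iv on days 6, 9 and 13 (B16) or 6, 9 and 12 (16/C), 10 mice per group. Tumors measured by caliper. T/C % taken from median tumor burden of treated vs control groups on day 15 (B16) or day 14 (16/C). Body weight change per mouse recorded at nadir.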

P388 [9] = test: Compound was evaluated in vivo for antitumor activity after intraperitoneal administration against P388/L-PAM(14) for mortality range at an optimal dose of 1 mg/kg/injection; assay type: functional, Mus musculus
M5076 = test: Compound was evaluated in vivo for antitumor activity against M5076 after injecting the compound intravenously for median tumor burden; assay type: functional, Mus musculus
P388 [10] = test: Compound was evaluated in vivo for antitumor activity after intraperitoneal administration against P388/L-PAM(14) for median day of death at an optimal dose of 0.5 mg/kg/injection at one day schedule.; assay type: functional, Mus musculus
P388 [11] = test: Compound was evaluated in vivo for antitumor activity after intraperitoneal administration against P388 (1313) for tumor free survivors at an optimal dose of 0.25 mg/kg/injection; assay type: functional, Mus musculus
L1210 [12] = test: Compound was evaluated in vivo for antitumor activity after intraperitoneal administration against L1210(935)for % increase in life span at an optimal dose of 0.5 mg/kg/injection at 1,4,7,11day schedule.; assay type: functional; conditions: Mus musculus, L1210, ip; method in brief: as §1
L1210 [13] = test: Compound was evaluated in vivo for antitumor activity after intraperitoneal administration against L1210(935) for total dose at an optimal dose of 0.5 mg/kg/injection at 1,4,7,11day schedule.; assay type: functional, Mus musculus; method in brief: as §1
P388 [14] = test: Compound was evaluated in vivo for antitumor activity after intraperitoneal administration against P388 (1313) for median day of death at an optimal dose of 1 mg/kg/injection; assay type: functional, Mus musculus
[15] = Compound was evaluated in vivo for antitumor activity against colon adenocarcinoma 38 after injecting the compound intravenously for optimal dose; assay type: functional, Mus musculus
L1210 [16] = test: Compound was evaluated in vivo for antitumor activity after intraperitoneal administration against L1210(935) for tumor free survivors at an optimal dose of 0.2 mg/kg/injection at 1-4 day schedule.; assay type: functional, Mus musculus; method in brief: as §1
P388 [17] = test: Compound was evaluated in vivo for antitumor activity after intraperitoneal administration against P388/L-PAM(14) for median day of death at an optimal dose of 0.25 mg/kg/injection at 1,4,7,11 day schedule.; assay type: functional, Mus musculus
P388 [18] = test: Compound was evaluated in vivo for antitumor activity after intraperitoneal administration against P388/L-PAM(14) for total dose at an optimal dose of 0.125 mg/kg/injection at 1,4,7,11 day schedule.; assay type: functional, Mus musculus
P388 [19] = test: Compound was evaluated in vivo for antitumor activity after intraperitoneal administration against P388 (1313) for mortality range at an optimal dose of 0.5 mg/kg/injection; assay type: functional, Mus musculus
B16 [20] = test: Compound was evaluated in vivo for antitumor activity against B16 melanoma after injecting the compound intravenously for percent T/C (value in parentheses indicates the day of evaluation); assay type: functional, Mus musculus; method in brief: as §2
P388 [21] = test: Compound was evaluated in vivo for antitumor activity after intraperitoneal administration against P388 (1303) for mortality range at an optimal dose of 0.75 mg/kg/injection; assay type: functional, Mus musculus
L1210 [22] = test: Compound was evaluated in vivo for antitumor activity after intraperitoneal administration against L1210(935)for change in body weight at an optimal dose of 0.2 mg/kg/injection at 1-4 day schedule.; assay type: functional, Mus musculus; method in brief: as §1
L1210 [23] = test: Compound was evaluated in vivo for antitumor activity after intraperitoneal administration against L1210(935)for change in body weight at an optimal dose of 0.4 mg/kg/injection at 1-4 day schedule.; assay type: functional, Mus musculus; method in brief: as §1
[24] = Compound was evaluated in vivo for antitumor activity against Lewis Lung cercinoma after injecting the compound intravenously for median tumor burden; assay type: functional, Mus musculus
Method in brief: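 Lewis lung carcinoma: 10^6 cells implanted im into C57Bl/6-derived hosts. Drug given iv on days 5, 9 and 13, 10 mice per group. Median tumor burden and weight nadir recorded. Survivors were killed on day 19, and their lungs were fixed in Fekete solution so that macroscopic metastases could be counted.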

[25] = Compound was evaluated in vivo for antitumor activity against Glasgow osteogenic sarcoma after injecting the compound intravenously for median tumor burden; assay type: functional, Mus musculus
Method in brief: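 Glasgow osteogenic sarcoma in C57Bl/6-derived hosts: 30-60 mg fragments implanted sc by trocar on day 0. Drug given iv on days 3, 6 and 9, 7 mice per group. Tumors measured by caliper. Median tumor burden recorded on day 10. Body weight change per mouse recorded at nadir. Toxicity-related deaths counted.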

P388 [26] = test: Compound was evaluated in vivo for antitumor activity after intraperitoneal administration against P388 (1313) for % increase in life span at an optimal dose of 0.4 mg/kg/injection; assay type: functional; conditions: Mus musculus, P388, ip
L1210 [27] = test: Compound was evaluated in vivo for antitumor activity after intraperitoneal administration against L1210(935) for tumor free survivors at an optimal dose of 0.25 mg/kg/injection at 1,4,7,11 day schedule.; assay type: functional, Mus musculus; method in brief: as §1
P388 [28] = test: Compound was evaluated in vivo for antitumor activity after intraperitoneal administration against P388/L-PAM(14) for % increase in life span at an optimal dose of 0.25 mg/kg/injection at 1,4,7,11 day schedule.; assay type: functional; conditions: Mus musculus, P388, ip
[29] = Compound was evaluated in vivo for antitumor activity against colon adenocarcinoma 38 after injecting the compound intravenously for median tumor burden; assay type: functional, Mus musculus
P388 [30] = test: Compound was evaluated in vivo for antitumor activity after intraperitoneal administration against P388 (1313) for % increase in life span at an optimal dose of 0.2 mg/kg/injection; assay type: functional; conditions: Mus musculus, P388, ip

CN(C)CCCNc1ncnc2c1C(=O)C(N1CC1)=C(N1CC1)C2=O
Total dose (B16 [1]): 1.8 mg/kg | Total dose (L1210 [2]): 0.5 mg/kg | Change in body weight (P388 [3]): -1.2 g mouse-1 | Survivors (L1210 [4]): 0 | Median day of death (L1210 [5]): 14 | ILS at 0.1 mg/kg (L1210 [6]): 27% | Change in body weight (L1210 [7]): 0.6 g mouse-1 | Total dose (B16 [8]): 0.6 mg/kg | Mortality (P388 [9]): 26 days | Tumor burden (M5076): 29 | Median day of death (P388 [10]): 18 | Survivors (P388 [11]): 0 | ILS at 0.5 mg/kg (L1210 [12]): 27% | Total dose (L1210 [13]): 2 mg/kg | Median day of death (P388 [14]): 19 | Optimal dose [15]: 0.25 mg/kg | Survivors (L1210 [16]): 1 | Median day of death (P388 [17]): 16.5 | Total dose (P388 [18]): 0.5 mg/kg | Mortality (P388 [19]): 30 days | T/C (B16 [20]): 41% and 78% | Mortality (P388 [21]): 65 days | Change in body weight (L1210 [22]): 0.4 g mouse-1 | Change in body weight (L1210 [23]): 0.3 g mouse-1 | Tumor burden [24]: 7717 mg and 7748 mg | Tumor burden [25]: 40 mg | ILS at 0.4 mg/kg (P388 [26]): 91% | Survivors (L1210 [27]): 0 | ILS at 0.25 mg/kg (P388 [28]): 18% | Tumor burden [29]: 416 | ILS at 0.2 mg/kg (P388 [30]): 62%

Source: ChEMBL document CHEMBL1125740, “Heterocyclic quinones. 17. A new in vivo active antineoplastic drug: 6,7-bis(1-aziridinyl)-4-[[3-(N,N-dimethylamino)propyl]amino]-5,8- quinazolinedione” (J Med Chem, 1991)
